Assay outcomes: PubChem BioAssay, several laboratories
TDP2 inh: blocks human TDP2 phosphodiesterase activity. O95551. AID 720702. hit rate 0.34% among 370,000. recombinant TDP2, T5PNP hydrolysis, p-nitrophenol absorbance 415 nm. inhibition, % at 12.8 µM;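 active = inhibition above the mean of all tested compounds plus 3 SD, set per campaign, cut at about 25% in these data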;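 note: 0% = DMSO with enzyme and 100% = buffer with substrate but no TDP2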
Target sequence (O95551 whole entry, looked up): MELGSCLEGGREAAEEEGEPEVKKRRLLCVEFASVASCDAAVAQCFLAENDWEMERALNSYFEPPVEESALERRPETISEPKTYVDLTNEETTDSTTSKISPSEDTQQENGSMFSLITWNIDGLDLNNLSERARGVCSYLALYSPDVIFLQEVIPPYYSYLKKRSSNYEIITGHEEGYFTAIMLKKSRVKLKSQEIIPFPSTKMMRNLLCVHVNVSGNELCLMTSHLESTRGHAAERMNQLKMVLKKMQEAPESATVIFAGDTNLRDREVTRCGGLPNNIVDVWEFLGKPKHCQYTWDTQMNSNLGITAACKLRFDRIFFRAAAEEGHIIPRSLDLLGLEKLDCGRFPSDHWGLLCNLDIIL
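System: recombinant human TDP2 / Amount: 120 nM TDP2 per well / Also added: 5 mM T5PNP chromogenic substrate / Doses: 12.8 µM single point, 1% DMSO / Incubation: 2 h at 37 °C / Detection: p-Nitrophenol epi absorbance / Evaluation: % inhibition relative to enzyme-containing and enzyme-free wells / Repeats: singlicate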
PAD4 inh: blocks human protein arginine deiminase 4. Q9UM07. recombinant PAD4, RCA probe fluorescence polarization. inhibition, % at 6.36 µM. hit rate 0.41% among 330,000;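 active = percent inhibition above a cutoff equal to the mean of all tested compounds plus 3 SD, cut at about 15% in these data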;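 note: 0% = PAD4 with RCA probe and DMSO and 100% = probe without PAD4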
Fh CTSL1 inh: cathepsin L1 inhibition, PFM18AAP counter-screen. hit rate 0.49% among 300,000. inhibition, % at 5.96 µM. recombinant F. hepatica cathepsin L1, Z-Leu-Arg-MCA fluorescence;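 active = inhibition above the mean of all tested compounds plus 3 SD, set per screening campaign, cut at about 17% in these data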;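 note: 0% = plate median of test compound wells and 100% = 1 µM Z-Phe-Ala-diazomethylketone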
Apaf-1 inh: blocks human Apaf-1 apoptosome activity. O14727. reconstituted apoptosome caspase-3 activity, DEVD-Rh110 fluorescence. inhibition, % at 20 µM. hit rate 0.71% among 330,000. AID 489030; active = inhibition of at least 40% at 20 µM;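 note: plate controls were DMSO wells for no effect and DEVD-CHO caspase inhibitor wells for full effect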
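System: reconstituted apoptosome with Apaf-1, cytochrome c, caspase-9, procaspase-3, dATP; Signal: Rh110 fluorescence intensity; Schedule: 30 min compound preincubation, 50 min activation, room temperature; Reagent: cytochrome c trigger plus (Z-DEVD)2-Rh110 caspase-3 substrate.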
GSTO1 inh: counter-screen for RBBP9 inhibitors: inhibitors of human GSTO1 | recombinant GSTO1, activity-based probe fluorescence polarization | hit rate 1.1% among 300,000 | inhibition, % at 5.96 µM;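 active = inhibition above the campaign mean inhibition plus 3 SD, cut at about 35% in these data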;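 note: 0% = GSTO1-1 with DMSO and 100% = wells lacking GSTO1-1 enzyme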
Target sequence (P78417 whole entry, looked up): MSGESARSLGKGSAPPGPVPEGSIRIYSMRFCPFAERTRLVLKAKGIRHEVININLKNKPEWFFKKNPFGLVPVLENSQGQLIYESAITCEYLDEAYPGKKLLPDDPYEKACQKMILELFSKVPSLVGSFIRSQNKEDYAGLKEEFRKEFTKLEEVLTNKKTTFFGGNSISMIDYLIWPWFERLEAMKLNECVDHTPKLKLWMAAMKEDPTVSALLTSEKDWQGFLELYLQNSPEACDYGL
TDP2 inh conf: confirmation of human TDP2 inhibitors | shares compounds with TDP2 inh | recombinant human TDP2, absorbance read-out | inhibition, % at 12.8 µM | hit rate 22% among 1,100; in the data active = inhibition above about 25%;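 note: 0% = vehicle with enzyme and 100% = no enzyme buffer only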
Starred values were filed as active, the others as inactive. This is a sample that favours compounds with a hit; in the whole collection about 1.8% have one here.

`O=C(Nc1ccc(NC(=O)c2ccco2)cc1)c1ccco1` gave TDP2 inh 28*, PAD4 inh 3, Fh CTSL1 inh -2, Apaf-1 inh -5, GSTO1 inh 3 and TDP2 inh conf 9.
Screening O=C(C(=O)N1CCC(CNS(=O)(=O)c2ccc(F)c(F)c2)CC1)c1cc2ccccc2o1 returned TDP2 inh 6.
Screening Cc1ccccc1N1CC(C(=O)Nc2ccc(S(=O)(=O)N3CCCCC3)cc2)CC1=O (stereo not given) returned TDP2 inh 25*, PAD4 inh -1, Fh CTSL1 inh 0, Apaf-1 inh 12, GSTO1 inh 1 and TDP2 inh conf 4.
O=C(N[C@@H](Cc1cccnc1)C(=O)N1CCC[C@H]1C(=O)NCCc1ccccc1Cl)c1ccc(Cl)c(Cl)c1 was read as TDP2 inh 3.
`COc1ccc2c(c1)[C@@]1(OCCC=C[C@H]1C)C(=O)N2Cc1ccccc1C(F)(F)F` gave TDP2 inh 2.
CCCN1Cc2cccc(C(=O)NCc3ccc4c(c3)OCO4)c2C1=O was read as TDP2 inh 4, PAD4 inh -4, Fh CTSL1 inh -5, Apaf-1 inh 3 and GSTO1 inh -2.
CC(C)c1ccc(NC(=O)NCc2ccccn2)cc1 was read as TDP2 inh 52*, PAD4 inh 5, Fh CTSL1 inh -1, Apaf-1 inh 10, GSTO1 inh 2 and TDP2 inh conf 3.
For COc1ccc(CCNCC(=O)Nc2ccc(C)c(S(=O)(=O)N(C)C)c2)cc1OC the results were TDP2 inh 32*, PAD4 inh 3, Fh CTSL1 inh -3, Apaf-1 inh -8, GSTO1 inh -5 and TDP2 inh conf 9.
Cc1cccc(Cn2cc(COC(=O)NCCc3ccccc3)nn2)c1 was read as TDP2 inh -2.
For N#Cc1ccc(OCc2ccc(C(=O)O)o2)cc1 the results were TDP2 inh 26*, PAD4 inh -2, Fh CTSL1 inh -4, Apaf-1 inh 6, GSTO1 inh 7 and TDP2 inh conf 2.
For Cc1cccc(N=Cc2cc3c(cc2[N+](=O)[O-])OCO3)c1 the results were TDP2 inh 7, PAD4 inh 3, Fh CTSL1 inh -1, Apaf-1 inh 35 and GSTO1 inh 25.
Cc1cc(Cl)c2oc(C(=O)N3CCN(C(=O)c4ccco4)CC3)c(C)c2c1 was read as TDP2 inh 31*, PAD4 inh -4, Fh CTSL1 inh 1, Apaf-1 inh 24, GSTO1 inh 5 and TDP2 inh conf -1.
COC(=O)[C@]12C[C@H](CC(=O)N3CCN(C(=O)c4ccco4)CC3)C(=O)N(CCC3=CCCCC3)C1=C[C@H](COCc1ccccc1)O[C@@H]2C was read as TDP2 inh 4.
Screening O=C1Nc2cnc(Cl)nc2Nc2ccc(Cl)cc21 returned TDP2 inh 2.
`O=C(Nc1c(-c2ccccc2)[nH][nH]c1=O)c1ccc2c(c1)OCO2` gave TDP2 inh 48* and TDP2 inh conf 23.
Cc1ccc(-c2cc(C(=O)NN=Cc3sccc3C)[nH]n2)cc1C was read as TDP2 inh 7.
CC1(C)Cc2c(C#N)c(N)n(-c3ccccc3)c(=S)c2CO1 was read as TDP2 inh 8, PAD4 inh 2, Fh CTSL1 inh -1, Apaf-1 inh -1 and GSTO1 inh 0.
Screening N#Cc1ccccc1S(=O)(=O)N1CCN(CC(O)COc2ccccc2F)CC1 (stereo not given) returned TDP2 inh 28*, PAD4 inh 1, Fh CTSL1 inh 7, Apaf-1 inh 6, GSTO1 inh -4 and TDP2 inh conf 8.
Screening O=C(Cn1cnc([N+](=O)[O-])c1)Nc1ccc(F)c(Cl)c1 returned TDP2 inh 29*, Apaf-1 inh 1 and TDP2 inh conf -8.
`O=C(CNC(=O)c1ccc(Cl)cc1Cl)OCC(=O)N1CCN(c2ccccc2)CC1` gave TDP2 inh 1 and Apaf-1 inh 1.
CCN(CC)c1cc(Cl)c2nonc2c1N was read as TDP2 inh 33*, PAD4 inh -3, Fh CTSL1 inh 0, Apaf-1 inh -10, GSTO1 inh 4 and TDP2 inh conf 9.
Screening Cc1ccc(S(=O)(=O)N2CC3(COC(C)(C)OC3)C[C@H]2CON2C(C)(C)CCCC2(C)C)cc1 returned TDP2 inh -5.
For CCOc1ccc(NC2=CC(=O)C(=O)c3ccccc32)cc1 the results were TDP2 inh 32* and TDP2 inh conf 40*.
`COc1cc(OC)c2c(-c3ccccc3)cc(=O)oc2c1C(CCN1CCCCC1)c1ccc2c(c1)OCO2` (stereo not given) gave TDP2 inh -8, PAD4 inh -1, Fh CTSL1 inh 1, Apaf-1 inh 37 and GSTO1 inh 2.
O=C(Cn1c(-c2cncs2)nc2ccccc21)NC1CCCCC1 was read as TDP2 inh -5.
Screening CC(=O)OC1c2ccccc2C(=O)N1c1ccccc1C (stereo not given) returned TDP2 inh 3, PAD4 inh -1, Fh CTSL1 inh -4, Apaf-1 inh 0 and GSTO1 inh 4.
For C=CCn1c(Cc2cccs2)nnc1SCC(=O)Nc1ccc(C)cc1 the results were TDP2 inh 2.
For O=C(c1cc(COc2cccc3cnccc23)on1)N1CCC(c2ccccc2Cl)C1 (stereo not given) the results were TDP2 inh 25*, PAD4 inh -3, Fh CTSL1 inh 1, Apaf-1 inh 23, GSTO1 inh -3 and TDP2 inh conf 0.
Screening O=C(NC(N1CCOCC1)C(Cl)(Cl)Cl)c1ccccc1Cl (stereo not given) returned TDP2 inh 27*, PAD4 inh 1, Fh CTSL1 inh 2, Apaf-1 inh -7, GSTO1 inh 13 and TDP2 inh conf 8.
CC(C)CN(C(=O)CCc1ccccc1Cl)c1c(N)n(Cc2ccccc2)c(=O)[nH]c1=O was read as TDP2 inh 27*, PAD4 inh 1, Fh CTSL1 inh 1, Apaf-1 inh 16, GSTO1 inh 0 and TDP2 inh conf -5.
Screening CC(C)C(=O)Nc1nnc(SCC(=O)NC2CCCC2)s1 returned TDP2 inh 33*, PAD4 inh 1, Fh CTSL1 inh -1, Apaf-1 inh -7, GSTO1 inh 4 and TDP2 inh conf -3.
`COc1cc(OC)c(NC(=O)CCNS(=O)(=O)c2ccc3c(c2)CC(C)N3C(C)=O)cc1Cl` (stereo not given) gave TDP2 inh 31*, PAD4 inh 0, Fh CTSL1 inh 4, Apaf-1 inh -6, GSTO1 inh 9 and TDP2 inh conf 4.
For Cc1ccc(/C=N/Nc2cccc3cccnc23)c(O)c1 the results were TDP2 inh 3, PAD4 inh -7, Fh CTSL1 inh 1, Apaf-1 inh 1 and GSTO1 inh 16.
`O=C(Nc1c(-c2ccc3c(c2)OCO3)[nH][nH]c1=O)c1cccc(C(F)(F)F)c1` gave TDP2 inh 55* and TDP2 inh conf 9.
